Drawing on ChEMBL document CHEMBL4041463, “Pyrazolo[1,5-a]pyridine-3-carboxamide hybrids: Design, synthesis and evaluation of anti-tubercular activity” (Eur J Med Chem, 2017), this text covers MIC for nine molecules.

Values after ≈ are worked out from the molar mass of the structure shown.

Common to all, as to format: functional
Assay [1] concerns Mycobacterium tuberculosis. Description: Antitubercular activity against Mycobacterium tuberculosis H37Ra harboring pTYOK in UAIRa broth culture assessed as concentration required to reduce relative luminescence unit to <10% measured after 4 days by autoluminescence assay. To be noted: 96 h.
The subject of assay [2] is Mycobacterium tuberculosis. Briefly: Antitubercular activity against isoniazid resistant Mycobacterium tuberculosis H37Rv harboring KAtG Y155 deletion mutant after 5 days. Summed up:
(§1)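 Ten-point two-fold DMSO dilutions in 7H9-Tw-OADC, final DMSO 2%, top concentration 200 µM. Incubated 5 days; growth read as OD590. Controls: medium/DMSO background, 100 µM rifampicin, DMSO-only, plus rifampicin dose-response. Gompertz fit of % growth; MIC taken as onset of zero growth. Plate acceptance: OD590 >0.2 in maximum-growth wells and rifampicin MIC within 3-fold of expected.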

The subject of assay [3] is Mycobacterium tuberculosis. Briefly: Antitubercular activity against isoniazid resistant Mycobacterium tuberculosis ATCC 35822 after 5 days. To be noted: ATCC 35822, 120 h. An outline of the steps:
as §1

Assay [4] concerns Mycobacterium tuberculosis. Description: Antitubercular activity against rifampicin resistant Mycobacterium tuberculosis H37Rv harboring rpoB S522L mutant after 5 days. An outline of the steps: as §1
The subject of assay [5] is Mycobacterium tuberculosis. Briefly: Antitubercular activity against rifampicin resistant Mycobacterium tuberculosis ATCC 35828 after 5 days. To be noted: ATCC 35828, 120 h. An outline of the steps: as §1
The test system of assay [6] is Mycobacterium tuberculosis. Description: Antitubercular activity against fluoroquinolone resistant Mycobacterium tuberculosis H37Rv harboring gyrB D94N mutant after 5 days. An outline of the steps:
as §1

As for `CCc1nn2ccc(Cl)cc2c1C(=O)NCc1ccc(-c2ccc(OC(F)(F)F)cc2)nc1`, the minimum inhibitory concentration (MIC) in assay [1] was determined as 0.1 µg/mL (≈ 0.211 µM).

Turning to `CCc1nn2ccc(Cl)cc2c1C(=O)NCC1CCN(CC23CC4CC(CC(C4)C2)C3)CC1`, the MIC in assay [1] amounted to 3 µg/mL (≈ 6.4 µM).

As for `CCc1nn2ccc(Cl)cc2c1C(=O)NC[C@H]1CN(c2ccc(N3CCOCC3)c(F)c2)C(=O)O1`, the minimal inhibitory concentration (MIC) in assay [1] was greater than 10 µg/mL.

As to `Cc1ccn2nc(C)c(C(=O)NCc3ccc(N4CCC(Oc5ccc(OC(F)(F)F)cc5)CC4)cc3)c2c1`, the MIC in assay [1] came to 0.03 µg/mL (≈ 0.0557 µM).

Regarding `CCc1nn2ccc(Cl)cc2c1C(=O)NC/C=C(\C)CCC=C(C)C`, the minimal inhibitory concentration (MIC) in assay [1] is 0.3 µg/mL (≈ 0.834 µM).

On to `Cc1ccn2nc(C)c(C(=O)NCc3ccc(OC(F)(F)F)cc3)c2c1`, for which, in assay [1], the MIC was determined as 3 µg/mL (≈ 8.26 µM).

In the case of `NNC(=O)c1ccncc1` [ISONIAZID], the MIC in assay [1] is 0.41 µg/mL (≈ 2.99 µM); in assay [2], greater than 27 µg/mL; in assay [3], greater than 27 µg/mL; in assay [4] it was 0.056 µg/mL (≈ 0.408 µM); in assay [5], 0.11 µg/mL (≈ 0.802 µM); in assay [6], 0.088 µg/mL (≈ 0.642 µM).

Regarding `C[C@H]1COc2c(N3CCN(C)CC3)c(F)cc3c(=O)c(C(=O)O)cn1c23.C[C@H]1COc2c(N3CCN(C)CC3)c(F)cc3c(=O)c(C(=O)O)cn1c23.O` [LEVOFLOXACIN], the MIC came out at 0.44 µg/mL in assay [2]; 0.59 µg/mL in assay [3]; 0.37 µg/mL in assay [4]; 0.63 µg/mL in assay [5]; 10 µg/mL in assay [6].

`CO[C@H]1/C=C/O[C@@]2(C)Oc3c(C)c(O)c4c(O)c(c(/C=N/N5CCN(C)CC5)c(O)c4c3C2=O)NC(=O)/C(C)=C\C=C\[C@H](C)[C@H](O)[C@@H](C)[C@@H](O)[C@@H](C)[C@H](OC(C)=O)[C@@H]1C` [RIFAMPIN]: the MIC in assay [1] is 0.03 µg/mL (≈ 0.0365 µM); in assay [2] it was 0.016 µg/mL (≈ 0.0194 µM); in assay [3] it was 0.007 µg/mL (≈ 0.00851 µM); in assay [4], 0.42 µg/mL (≈ 0.51 µM); in assay [5], greater than 41 µg/mL; in assay [6], 0.017 µg/mL (≈ 0.0207 µM).
